# ChEMBL document CHEMBL1147863, “Synthesis, antimicrobial activities and cytogenetic studies of newer diazepino quinoline derivatives via Vilsmeier-Haack reaction” (2007)
# The source made the active and inactive calls. The calls are words filed in the database; no cut-off is given here.
# How the values were obtained:
# Aeromonas hydrophila [1] = assay: Antibacterial activity against Aeromonas hydrophila at 0.125% (w/v) concentration after 24 hrs by disc diffusion method; type: functional
# Summary of the method: (§1)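 Disc diffusion on nutrient agar (pH 7.5 ± 0.2) swabbed with bacterial culture; compounds dissolved in chloroform at 0.125%, 0.25% or 0.5% w/v, soaked onto 5 mm filter paper discs placed on seeded plates. Incubated 35 ± 2 °C, 24 h; inhibition zone diameter (mm) measured, minus zone from solvent-only plate.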
# Aeromonas hydrophila [2] = assay: Antibacterial activity against Aeromonas hydrophila at 0.25% (w/v) concentration after 24 hrs by disc diffusion method; type: functional; summary of the method: as §1
# Aeromonas hydrophila [3] = assay: Antibacterial activity against Aeromonas hydrophila at 0.5% (w/v) concentration after 24 hrs by disc diffusion method; type: functional; summary of the method: as §1
# Escherichia coli [4] = assay: Antibacterial activity against Escherichia coli at 0.125% (w/v) concentration after 24 hrs by disc diffusion method; type: functional; summary of the method: as §1
# Escherichia coli [5] = assay: Antibacterial activity against Escherichia coli at 0.25% (w/v) concentration after 24 hrs by disc diffusion method; type: functional; summary of the method: as §1
# Escherichia coli [6] = assay: Antibacterial activity against Escherichia coli at 0.5% (w/v) concentration by after 24 hrs by disc diffusion method; type: functional; summary of the method: as §1
# Salmonella typhi [7] = assay: Antibacterial activity against Salmonella typhi at 0.125% (w/v) concentration after 24 hrs by disc diffusion method; type: functional, Salmonella enterica subsp. enterica serovar Typhi
# Summary of the method: (§2)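 Disc diffusion on nutrient agar (pH 7.5 ± 0.2) swabbed with bacteria. Compounds were dissolved in chloroform at a final 0.125%, 0.25% or 0.5% w/v and loaded onto 5 mm filter-paper discs. Plates were incubated at 35 ± 2 °C for 24 h. The inhibition-zone diameter (mm) was reported after subtracting the zone of the solvent-only plate.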
# Salmonella typhi [8] = assay: Antibacterial activity against Salmonella typhi at 0.25% (w/v) concentration after 24 hrs by disc diffusion method; type: functional, Salmonella enterica subsp. enterica serovar Typhi; summary of the method: as §2
# Salmonella typhi [9] = assay: Antibacterial activity against Salmonella typhi at 0.5% (w/v) concentration after 24 hrs by disc diffusion method; type: functional, Salmonella enterica subsp. enterica serovar Typhi; summary of the method: as §2
# Aspergillus flavus [10] = assay: Antifungal activity against Aspergillus flavus at 0.5% (w/v) concentration by disc diffusion method; type: functional
# Summary of the method: (§3)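 Potato dextrose agar plates were seeded with a spore suspension (10⁶ spores/mL). Compounds in acetone at a final 0.5%, 1% or 2% w/v were loaded onto 5 mm filter-paper discs. Plates were incubated at 28 ± 2 °C for four days. Zone diameter was measured after subtracting the acetone-only plate zone, with carbendazim as standard.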
# Aspergillus flavus [11] = assay: Antifungal activity against Aspergillus flavus at 1% (w/v) concentration by disc diffusion method; type: functional; summary of the method: as §3
# Aspergillus flavus [12] = assay: Antifungal activity against Aspergillus flavus at 2% (w/v) concentration by disc diffusion method; type: functional; summary of the method: as §3
# Talaromyces funiculosus [13] = assay: Antifungal activity against Penicillium funiculosum at 0.5% (w/v) concentration by disc diffusion method; type: functional; summary of the method: as §3
# Talaromyces funiculosus [14] = assay: Antifungal activity against Penicillium funiculosum at 1% (w/v) concentration by disc diffusion method; type: functional; summary of the method: as §3
# Talaromyces funiculosus [15] = assay: Antifungal activity against Penicillium funiculosum at 2% (w/v) concentration by disc diffusion method; type: functional; summary of the method: as §3
# Alternaria macrospora [16] = assay: Antifungal activity against Alternaria macrospora at 0.5% (w/v) concentration by disc diffusion method; type: functional; summary of the method: as §3
# Alternaria macrospora [17] = assay: Antifungal activity against Alternaria macrospora at 1% (w/v) concentration by disc diffusion method; type: functional; summary of the method: as §3
# Alternaria macrospora [18] = assay: Antifungal activity against Alternaria macrospora at 2% (w/v) concentration by disc diffusion method; type: functional; summary of the method: as §3
# Fusarium oxysporum [19] = assay: Antifungal activity against Fusarium oxysporum at 0.5% (w/v) concentration by disc diffusion method; type: functional; summary of the method: as §3
# Fusarium oxysporum [20] = assay: Antifungal activity against Fusarium oxysporum at 1% (w/v) concentration by disc diffusion method; type: functional; summary of the method: as §3
# Fusarium oxysporum [21] = assay: Antifungal activity against Fusarium oxysporum at 2% (w/v) concentration by disc diffusion method; type: functional; summary of the method: as §3
# [22] = Induction of chromosomal aberration in human peripheral blood leukocytes assessed as number of chromatid gaps at 20 ug/mL after 24 hrs; type: functional, Leukocyte
# Summary of the method: (§4)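 Leukocytes from venous blood of three healthy non-smoking male donors, cultured at 37 °C for 72 h in McCoy's 5a with AB serum and PHA. Compound in 1% acetone was added at 0, 24 or 48 h after culture initiation (72, 48 or 24 h exposure), with water and acetone controls and triplicate cultures. Colchicine was added before harvest, then KCl hypotonic, fixation and Giemsa staining. Gaps and breaks were counted in 350 metaphases per treatment.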
# [23] = Induction of chromosomal aberration in human peripheral blood leukocytes assessed as number of chromatid breaks at 20 ug/mL after 24 hrs; type: functional, Leukocyte; summary of the method: as §4
# [24] = Induction of chromosomal aberration in human peripheral blood leukocytes assessed as number of chromatid gaps at 20 ug/mL after 48 hrs; type: functional, Leukocyte; summary of the method: as §4
# [25] = Induction of chromosomal aberration in human peripheral blood leukocytes assessed as number of chromatid breaks at 20 ug/mL after 48 hrs; type: functional, Leukocyte; summary of the method: as §4
Structure (SMILES),inhibition zone (IZ) (Aeromonas hydrophila [1]) [mm],inhibition zone (IZ) (Aeromonas hydrophila [2]) [mm],inhibition zone (IZ) (Aeromonas hydrophila [3]) [mm],Activity (Escherichia coli [4]),inhibition zone (IZ) (Escherichia coli [5]) [mm],inhibition zone (IZ) (Escherichia coli [6]) [mm],inhibition zone (IZ) (Salmonella typhi [7]) [mm],inhibition zone (IZ) (Salmonella typhi [8]) [mm],inhibition zone (IZ) (Salmonella typhi [9]) [mm],inhibition zone (IZ) (Aspergillus flavus [10]) [mm],inhibition zone (IZ) (Aspergillus flavus [11]) [mm],inhibition zone (IZ) (Aspergillus flavus [12]) [mm],inhibition zone (IZ) (Talaromyces funiculosus [14]) [mm],inhibition zone (IZ) (Talaromyces funiculosus [15]) [mm],inhibition zone (IZ) (Alternaria macrospora [16]) [mm],inhibition zone (IZ) (Alternaria macrospora [17]) [mm],inhibition zone (IZ) (Alternaria macrospora [18]) [mm],inhibition zone (IZ) (Fusarium oxysporum [19]) [mm],inhibition zone (IZ) (Fusarium oxysporum [20]) [mm],inhibition zone (IZ) (Fusarium oxysporum [21]) [mm],also measured
Cc1cccc2c(Cl)c3c(nc12)C=CNN=C3,4,7,11,inactive,2,6,5,7,12,2,4,8,3,10,3,6,10,2,6,10,Activity (Talaromyces funiculosus [13]): inactive; Activity [22]: 0.6%; Activity [23]: 0.3%
Cc1ccc(C)c2c(Cl)c3c(nc12)C=CNN=C3,4,8,11,–,5,9,5,9,14,4,9,16,10,17,7,11,17,4,11,15,inhibition zone (IZ) (Escherichia coli [4]): 2 mm; inhibition zone (IZ) (Talaromyces funiculosus [13]): 5 mm; Activity [22]: 2%; Activity [24]: 0.9%; Activity [23]: 0.9%; Activity [25]: 0.3%
Cc1ccc2c(Cl)c3c(nc2c1)C=CNN=C3,5,9,12,inactive,1,5,4,9,13,4,7,11,6,11,4,10,12,3,7,11,inhibition zone (IZ) (Talaromyces funiculosus [13]): 3 mm; Activity [22]: 1.1%; Activity [23]: 0.6%
O=Cc1c(/C=C/O)nc2ccccc2c1Cl,4,6,9,inactive,–,–,3,5,9,2,3,8,1,5,–,1,4,–,–,4,Activity (Escherichia coli [5]): inactive; Activity (Escherichia coli [6]): inactive; Activity (Talaromyces funiculosus [13]): inactive; Activity (Alternaria macrospora [16]): inactive; Activity (Fusarium oxysporum [19]): inactive; Activity (Fusarium oxysporum [20]): inactive
